We go through two compounds from ChEMBL document CHEMBL2346664, “Synthesis, characterization and in vitro anticancer evaluation of novel 1,2,4-triazolin-3-one derivatives” (2013).

Each structure is given as a SMILES string.

Common to all, as to type: functional
In experiment [1] the test system is SR. Briefly: Growth inhibition of human SR cells assessed as cell growth at 10 '-8 M after 48 hrs by sulforhodamine B assay. Conditions: read-out: Activity. On the technique in general: In SRB staining, fixed cells bind dye roughly in proportion to their protein.
The subject of the next experiment is K562. Description: Growth inhibition of human K562 cells assessed as growth inhibition at 10 uM after 48 hrs by sulforhodamine B assay. Conditions: K562, 48 h, read-out: GI.
In experiment [2] the test system is PC-3. Description: Growth inhibition of human PC3 cells assessed as cell growth at 10 '-6 M after 48 hrs by sulforhodamine B assay. Conditions: PC-3, 48 h, read-out: Activity.
In the next experiment the test system is IGROV-1. Description: Growth inhibition of human IGROV1 cells assessed as cell growth at 10 '-8 M after 48 hrs by sulforhodamine B assay. Conditions: IGROV-1, 48 h, read-out: Activity.
Experiment [3] concerns SN12C. Description: Growth inhibition of human SN12C cells assessed as cell growth at 10 '-6 M after 48 hrs by sulforhodamine B assay. Conditions: read-out: Activity.
In experiment [4] the test system is CAKI-1. Description: Growth inhibition of human CAKI-1 cells assessed as cell growth at 10 '-7 M after 48 hrs by sulforhodamine B assay. Conditions: CAKI-1, 48 h, read-out: Activity. The essentials: (§1)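 Percent growth at each of the five concentrations of the 48 h continuous-exposure NCI SRB screen. Drug stocks were in DMSO at 400× the top final concentration and diluted in medium with gentamicin. Growth was calculated as [(Ti-Tz)/(C-Tz)]×100 when Ti ≥ Tz, or [(Ti-Tz)/Tz]×100 when Ti < Tz. Tz plates were fixed at drug addition; untreated wells served as control. Absorbance was read at 515 nm.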

The next experiment deals with MDA-MB-435. Description: Growth inhibition of human MDA-MB-435 cells after 48 hrs by sulforhodamine B assay. Conditions: MDA-MB-435, 48 h. In a few lines:
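NCI 60-cell-line five-dose screen. Cells were plated at 5,000–40,000/well by doubling time and grown 24 h at 37 °C, 5% CO2. Time-zero plates were TCA-fixed. Drug from DMSO stock was tested at 0.01, 0.1, 1, 10 and 100 µM final for 48 h continuous exposure. Read-out was SRB at 515 nm. GI50 is the concentration giving 50% reduction in net protein increase versus untreated control.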

In the next experiment the test system is COLO 205. Description: Growth inhibition of human COLO205 cells assessed as cell growth at 10 '-8 M after 48 hrs by sulforhodamine B assay. Conditions: COLO 205, 48 h, read-out: Activity.
A further experiment concerns ACHN. Briefly: Growth inhibition of human ACHN cells assessed as cell growth at 10 '-4 M after 48 hrs by sulforhodamine B assay. Conditions: read-out: Activity. In a few lines:
as §1

The test system of another experiment is UACC-257. Briefly: Growth inhibition of human UACC257 cells assessed as cell growth at 10 '-8 M after 48 hrs by sulforhodamine B assay. Conditions: UACC-257, 48 h, read-out: Activity.
In experiment [5] the test system is DU-145. Briefly: Growth inhibition of human DU145 cells assessed as cell growth at 10 '-4 M after 48 hrs by sulforhodamine B assay. Conditions: DU-145, 48 h, read-out: Activity.
Experiment [6] concerns SR. Briefly: Growth inhibition of human SR cells assessed as cell growth at 10 '-7 M after 48 hrs by sulforhodamine B assay. Conditions: read-out: Activity.
In a further experiment the test system is 786-0. Briefly: Growth inhibition of human 786-0 cells assessed as cell growth at 10 '-7 M after 48 hrs by sulforhodamine B assay. Conditions: 786-0, 48 h, read-out: Activity. In a few lines: as §1
Experiment [7] deals with PC-3. Description: Growth inhibition of human PC3 cells assessed as cell growth at 10 '-7 M after 48 hrs by sulforhodamine B assay. Conditions: PC-3, 48 h, read-out: Activity.
Experiment [8] concerns UO-31. Briefly: Growth inhibition of human UO31 cells assessed as cell growth at 10 '-4 M after 48 hrs by sulforhodamine B assay. Conditions: UO-31, 48 h, read-out: Activity.
For a further experiment, the system named is HT-29. Briefly: Growth inhibition of human HT-29 cells assessed as cell growth at 10 '-8 M after 48 hrs by sulforhodamine B assay. Conditions: HT-29, 48 h, read-out: Activity.
For experiment [9], the system named is SN12C. Description: Growth inhibition of human SN12C cells assessed as cell growth at 10 '-4 M after 48 hrs by sulforhodamine B assay. Conditions: read-out: Activity.
Experiment [10] has as its system SK-MEL-2. Briefly: Growth inhibition of human SK-MEL-2 cells assessed as cell growth at 10 '-7 M after 48 hrs by sulforhodamine B assay. Conditions: SK-MEL-2, 48 h, read-out: Activity.
For a further experiment, the system named is HOP-62. Description: Growth inhibition of human HOP62 cells assessed as cell growth at 10 '-6 M after 48 hrs by sulforhodamine B assay. Conditions: HOP-62, 48 h, read-out: Activity.
Another experiment concerns U-251. Description: Growth inhibition of human U251 cells assessed as cell growth at 10 '-8 M after 48 hrs by sulforhodamine B assay. Conditions: U-251, 48 h, read-out: Activity.
For experiment [11], the system named is UO-31. Briefly: Growth inhibition of human UO31 cells assessed as growth inhibition at 10 uM after 48 hrs by sulforhodamine B assay. Conditions: UO-31, 48 h, read-out: GI.
A further experiment relates to OVCAR-4. Briefly: Growth inhibition of human OVCAR4 cells assessed as cell growth at 10 '-4 M after 48 hrs by sulforhodamine B assay. Conditions: OVCAR-4, 48 h, read-out: Activity.
Experiment [12] deals with NCI-H522. Briefly: Growth inhibition of human NCI-H522 cells assessed as cell growth at 10 '-7 M after 48 hrs by sulforhodamine B assay. Conditions: NCI-H522, 48 h, read-out: Activity.
Another experiment has as its system HCT-116. Briefly: Growth inhibition of human HCT116 cells assessed as cell growth at 10 '-4 M after 48 hrs by sulforhodamine B assay. Conditions: HCT-116, 48 h, read-out: Activity.
Experiment [13] concerns CAKI-1. Description: Growth inhibition of human CAKI-1 cells assessed as growth inhibition at 10 uM after 48 hrs by sulforhodamine B assay. Conditions: CAKI-1, 48 h, read-out: GI. In a few lines: (§2)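 Percent growth inhibition from the single 10^-5 M NCI-60 screen, reported as 100 minus growth percent. Growth percent was measured after 48 h drug exposure at 37 °C, 5% CO2, using TCA fixation, SRB staining and absorbance at 515 nm, against untreated controls and time-zero plates.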

In experiment [14] the test system is DU-145. Description: Growth inhibition of human DU145 cells assessed as cell growth at 10 '-8 M after 48 hrs by sulforhodamine B assay. Conditions: DU-145, 48 h, read-out: Activity.
Experiment [15] has as its system T47D. Briefly: Growth inhibition of human T47D cells assessed as cell growth at 10 '-5 M after 48 hrs by sulforhodamine B assay. Conditions: read-out: Activity.
The nature of experiment [16]: Growth inhibition of human NCI-ADR-RES cells assessed as cell growth at 10 '-5 M after 48 hrs by sulforhodamine B assay. Conditions: read-out: Activity.
In the next experiment the test system is BT-549. Description: Growth inhibition of human BT549 cells assessed as growth inhibition at 10 uM after 48 hrs by sulforhodamine B assay. Conditions: BT-549, 48 h, read-out: GI. The essentials:
as §2

For experiment [17], the system named is SK-MEL-2. Description: Growth inhibition of human SK-MEL-2 cells assessed as cell growth at 10 '-4 M after 48 hrs by sulforhodamine B assay. Conditions: SK-MEL-2, 48 h, read-out: Activity.
Experiment [18] concerns T47D. Description: Growth inhibition of human T47D cells assessed as cell growth at 10 '-8 M after 48 hrs by sulforhodamine B assay. Conditions: read-out: Activity.
For experiment [19], the system named is NCI-H522. Description: Growth inhibition of human NCI-H522 cells assessed as cell growth at 10 uM after 48 hrs by sulforhodamine B assay. Conditions: NCI-H522, 48 h, read-out: Activity.

In general, GI50 refers to the concentration at which growth is held to half of that of the control. One may read the TGI as the concentration at which net growth stops.

On to `Cc1cc(=O)oc2cc(OCCn3c(C)nn(-c4ccc(Cl)cc4)c3=O)ccc12`, for which the growth at 0.01 µM with SR [1] was 101%; with IGROV-1, 108%; in the experiment on COLO 205, 102%; in the experiment with UACC-257, 95%; in the experiment with HT-29 it was 104%; with U-251 it was 98%. For the same compound, the growth at 0.01 µM with DU-145 [14] is 111%; with T47D [18], 98%. Besides, the inhibition of growth at 10 µM with K562 is 83.7%; in the experiment on UO-31 [11], 57.2%; with CAKI-1 [13], 80.5%; in the experiment on BT-549, 43.3%. The growth at 1 µM in the experiment on PC-3 [2] stood at 74%; with SN12C [3], 82%; with HOP-62, 89%. Moreover, the growth at 0.1 µM in the experiment with CAKI-1 [4] is 92%; in the experiment with SR [6], 99%; with 786-0 it was 104%; in the experiment with PC-3 [7] it was 90%; with SK-MEL-2 [10], 107%; in the experiment on NCI-H522 [12] it was 96%. For the same compound, the concentration for 50% growth inhibition (GI50) in the experiment on MDA-MB-435 was 2690 nM. For the same compound, the TGI in the experiment on MDA-MB-435 was found to be 8370 nM. Besides, the CC50 in the experiment on MDA-MB-435 (read-out: LD50 (the source's name)) was above 1000 nM. Also, the growth at 100 µM in the experiment on ACHN was determined as 25%; in the experiment with DU-145 [5], 10%; with UO-31 [8] it was 39%; with SN12C [9], 37%; in the experiment on OVCAR-4 it was 40%; in the experiment with HCT-116, 23%. Also, the growth at 100 µM with SK-MEL-2 [17] was found to be 14%. In addition, the growth at 10 µM with T47D [15] was 45%; in experiment [16], 10%.

In the case of `Cc1nn(-c2ccc(Cl)cc2)c(=O)n1CCN1CCOCC1`, in the experiment with NCI-H522 [19], the growth at 10 µM was found to be 69%.
